Results from ChEMBL document CHEMBL1144729, “N-pyridin-3-yl- and N-quinolin-3-yl-benzamides: modulators of human vanilloid receptor 1 (TRPV1)” (Bioorg Med Chem Lett, 2008).

Legend:
[1] = biological target: T1, Transient receptor potential cation channel subfamily V member 1 (Homo sapiens, UniProt Q8NER1); assay: Activity at human TRPV1 in HEK cells assessed by measuring capsaicin-induced calcium level by FLIPR technology; format: cell-based, HEK293
Method in brief: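 Stably transfected hTRPV1/HEK cells plated on poly-D-lysine and used 2 days later. Loaded with Fluo-3/AM for 1 h, then given a single concentration of compound. Antagonist potency protocol taken from earlier work.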

[2] = biological target: T1, Transient receptor potential cation channel subfamily V member 1; assay: Displacement of [3H]RTX from human TRPV1 receptor expressed in HEK293 cells; format: cell-based
Method in brief: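 Membranes from HEK293 stably expressing human TRPV1, prepared by homogenisation and differential centrifugation. Binding buffer: 20 mM Hepes pH 7.4, 5.8 mM NaCl, 320 mM sucrose, 2 mM MgCl2, 0.75 mM CaCl2, 5 mM KCl. Incubated 60 min at 37 °C with 0.3–0.6 nM [3H]-RTX. Cooled on ice, alpha-acid glycoprotein added, pellet counted by scintillation. Nonspecific binding defined with 200 nM unlabeled RTX.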

[3] = Elimination half life in Sprague-Dawley rat; format: ADME, organism-based; conditions: in vivo
Method in brief: (§1)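 Pharmacokinetics measured in male Sprague–Dawley rats after intravenous and oral dosing.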

[4] = Clearance in Sprague-Dawley rat; format: ADME, organism-based; conditions: in vivo; method in brief: as §1
[5] = Metabolic stability in human liver microsomes after 15 mins; format: ADME, Microsome; conditions: read-out: Stability
Method in brief: (§2)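 Compound incubated with rat or human liver microsomes. Percent of parent remaining measured after 15 min.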

[6] = Metabolic stability in rat liver microsomes after 15 mins; format: ADME, Microsome; conditions: read-out: Stability; method in brief: as §2
[7] = Oral bioavailability in Sprague-Dawley rat; format: ADME, organism-based; conditions: in vivo; method in brief: as §1
Rattus norvegicus = assay: Reversal of CFA-induced thermal hyperalgesia in Sprague-Dawley rat at 30 mg/kg, po; format: functional
Method in brief: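 Thermal hyperalgesia induced by CFA injection in Sprague–Dawley rats. Radiant-heat withdrawal latency measured on a warm glass surface after about 10 min acclimation, before and 24 h after CFA. Single oral dose given, latencies reassessed at 100 min post-dose and compared with vehicle. Analysis by two-way ANOVA with Bonferroni post hoc test, p < 0.05.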

T1 sequence (Q8NER1 whole entry): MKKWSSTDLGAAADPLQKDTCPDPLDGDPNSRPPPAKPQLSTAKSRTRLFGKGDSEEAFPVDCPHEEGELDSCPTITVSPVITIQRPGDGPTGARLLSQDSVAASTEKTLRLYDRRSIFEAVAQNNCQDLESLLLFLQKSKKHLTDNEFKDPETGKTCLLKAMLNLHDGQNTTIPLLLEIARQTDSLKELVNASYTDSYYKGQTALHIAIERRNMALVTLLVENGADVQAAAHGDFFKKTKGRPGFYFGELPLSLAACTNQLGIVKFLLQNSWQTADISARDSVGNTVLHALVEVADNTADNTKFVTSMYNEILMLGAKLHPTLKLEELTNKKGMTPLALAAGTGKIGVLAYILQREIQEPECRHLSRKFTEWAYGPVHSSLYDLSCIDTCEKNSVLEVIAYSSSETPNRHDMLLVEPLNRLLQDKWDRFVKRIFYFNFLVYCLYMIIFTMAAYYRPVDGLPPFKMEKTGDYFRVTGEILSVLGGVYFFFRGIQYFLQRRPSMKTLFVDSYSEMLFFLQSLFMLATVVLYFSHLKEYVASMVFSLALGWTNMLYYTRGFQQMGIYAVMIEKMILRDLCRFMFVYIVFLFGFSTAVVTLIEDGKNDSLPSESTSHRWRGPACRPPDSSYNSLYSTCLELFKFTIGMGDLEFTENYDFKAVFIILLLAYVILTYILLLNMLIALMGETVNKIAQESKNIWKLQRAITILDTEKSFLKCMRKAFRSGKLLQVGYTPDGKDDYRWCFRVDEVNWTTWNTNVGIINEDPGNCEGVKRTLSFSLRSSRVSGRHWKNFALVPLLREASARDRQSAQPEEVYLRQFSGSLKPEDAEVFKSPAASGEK

SMILES | EC50 [1] | Ki [2] | IC50 [1] | also measured
CCCCCCCCCCc1ccc(C(=O)Nc2cccnc2)cc1 | > 30 µM | 607 nM | – | –
CCCc1ccc(C(=O)Nc2cnc3ccccc3c2)cc1 | – | 60 nM | 130 nM | –
CCCCCc1ccc(CC(=O)Nc2cccnc2)cc1 | > 5 µM | 7260 nM | – | –
CCCCN(C)c1ccc(C(=O)Nc2cnc3ccccc3c2)cc1 | – | – | 66 nM | –
CCCCCc1ccc(NC(=O)c2cccnc2)cc1 | > 5 µM | > 3000 nM | – | –
CCCCCCCc1ccc(C(=O)Nc2cnc3ccccc3c2)cc1 | – | 3520 nM | > 30000 nM | –
CN(c1ccc(C(=O)Nc2cnc3ccccc3c2)cc1)C1CCCCC1 | – | – | – | half-life [3]: 100 min; clearance [4]: 20 mL/min/kg; remaining at 0.25 h [5]: 25%; remaining at 0.25 h [6]: 45%; bioavailability [7]: 70%; Activity (Rattus norvegicus): > 80%

Continued, in another order:

EC50 [1] | Ki [2] | IC50 [1] | SMILES | also measured
– | 53 nM | 230 nM | CCCCc1ccc(C(=O)Nc2cnc3ccccc3c2)cc1 | –
– | 16 nM | 170 nM | CN(CC1CCCCC1)c1ccc(C(=O)Nc2cnc3ccccc3c2)cc1 | –
– | 15 nM | – | CCCCCCCCN(C)c1ccc(C(=O)Nc2cnc3ccccc3c2)cc1 | –
